HIV Rev-RRE inh: inhibitors of HIV-1 Rev-RRE RNA interaction; P05866; AID 704; inhibition, % at 8 µM; Rev peptide-RRE RNA binding, FRET; actives 0.79% (n = 97,000);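 active = inhibition above the screen-wide mean plus 3 SD, cut at about 35% in these data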;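 also: 0% = median DMSO wells and 100% = median Neomycin B control wells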
Target sequence (P05866 whole entry, looked up): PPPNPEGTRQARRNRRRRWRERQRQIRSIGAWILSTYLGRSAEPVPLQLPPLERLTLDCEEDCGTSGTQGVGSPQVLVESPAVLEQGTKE
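System: Cy5-labelled duplex RRE RNA binding fluorescein-labelled HIV Rev peptide; Signal: fluorescein-to-Cy5 FRET, 480 nm excitation; Also added: labelled Rev peptide; Compound: one concentration, 8 µM nominal; Buffer or medium: HEPES pH 7.5 salt buffer with EDTA; Read-out: % inhibition of FRET ratio versus controls; Schedule: 5 min preincubation and 15 min binding, 25 °C.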
CYP2C9 activ: increases human cytochrome P450 2C9 activity; P11712; recombinant CYP2C9, luciferin-H conversion, luminescence; hits give high values; factor 1 = untreated enzyme, 0 = blocked; activation factor at 5 µM; actives 1.4% (n = 96,000); AID 1024;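 active = activation factor of 2 or more for CYP2C9 at a 5 µM dose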;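 also: 0 = sulfaphenazole-blocked wells and 1 = vehicle-only wells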
CYP2C19 act: cytochrome P450 2C19 (human) activation. P33261. recombinant CYP2C19, luciferin-H EGE luminescence; hits give high values; 0 = fully inhibited enzyme, 1 = untreated enzyme. activation factor at 5 µM. 96,000 tested, under 10 active;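 active = activation factor of at least 2 at 5 µM in the primary screen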;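 also: 0 = wells with 2.5 mM tranylcypromine and 1 = vehicle-only wells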
Target sequence (P33261 whole entry, looked up): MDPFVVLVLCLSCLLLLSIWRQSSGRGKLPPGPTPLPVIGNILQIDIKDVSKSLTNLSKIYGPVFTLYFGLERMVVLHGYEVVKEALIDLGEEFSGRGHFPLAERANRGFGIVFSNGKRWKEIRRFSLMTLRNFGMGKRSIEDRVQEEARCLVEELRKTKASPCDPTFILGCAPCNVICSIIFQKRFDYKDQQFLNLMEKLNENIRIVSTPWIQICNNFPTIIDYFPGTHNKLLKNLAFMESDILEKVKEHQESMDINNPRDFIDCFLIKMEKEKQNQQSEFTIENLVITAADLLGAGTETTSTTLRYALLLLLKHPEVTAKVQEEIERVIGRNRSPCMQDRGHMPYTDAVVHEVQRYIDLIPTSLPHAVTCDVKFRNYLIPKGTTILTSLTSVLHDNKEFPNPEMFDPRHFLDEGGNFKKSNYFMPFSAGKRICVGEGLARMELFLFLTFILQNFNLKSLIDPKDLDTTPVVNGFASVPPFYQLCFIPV
Cav32 inh: blocks human Cav3.2 T-type calcium channel; actives 4% (n = 100,000); O95180; Cav3.2-expressing cells, Fluo-4 calcium fluorescence FDSS; hits give low values; B-score at 10 µM; AID 449739;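 active = single-dose well whose peak fluorescence ratio is a statistical outlier from its plate by either plate-standardised score or position-corrected B-score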
CYP2C19 inhib: inhibitors of human CYP2C19; P33261; CYP2C19 Supersomes, luciferin-H EGE luminescence, 30 min; inhibition, % at 5 µM; actives 21% (n = 96,000); AID 778;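 active = CYP2C19 inhibition above a set limit at 5 µM in the primary screen, cut at about 50% in these data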;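 also: plate controls were negative control wells for no effect and 2.5 mM tranylcypromine positive control for full effect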
CYP2C9 inh: human CYP2C9 inhibition. inhibition, % at 5 µM. CYP2C9 Supersomes, luciferin-H conversion, luminescence. actives 20% (n = 96,000);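 active = blocking of liver enzyme CYP2C9 beyond about 50% at 5 µM, limit read from the data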
* = called active by the depositor; / = no result given. Shown are actives, neighbours in structure and some others; about 27% of the full set was active somewhere.

SMILES	HIV Rev-RRE inh	CYP2C9 activ	CYP2C19 act	Cav32 inh	CYP2C19 inhib	CYP2C9 inh
CCn1ncc(Cl)c1C(=O)NC(C)c1ccccc1 (configuration not stated)	3.9	0.8	0.4	-1.7	61.8*	20.4
Cc1ccc(NC(=O)CCN2CCN(C/C=C/c3ccccc3)CC2)cc1	13.5	0.9	0.8	-0.214	16.0	12.7
O=C(Nc1ccc2nc(C3CC3)n(Cc3ccc(F)cc3)c(=O)c2c1)c1ccco1	4.5	0.3	0.4	-2.41	55.8*	67.3*
Cc1cc(NC(=O)CSc2nc3ccccc3c(=O)n2C(C)c2ccccc2)no1 (configuration not stated)	12.2	0.9	0.2	-1.55	82.4*	14.3
CCOC(=O)C1CCCN(S(=O)(=O)c2cccs2)C1 (configuration not stated)	-2.2	0.8	0.7	0.355	32.3	17.1
COc1ccc(C(=O)CSc2nnc(-c3cnccn3)n2Cc2ccco2)cc1	5.7	0.5	0.6	-0.199	40.5	54.4*
FC(F)Oc1ccc(NC(=S)NCc2ccccc2)cc1Cl	5.7	2.2*	0.5	0.029	50.0*	-124.3
CC1(C)Oc2ccc(NC(=O)C3COc4ccccc4O3)cc2O1 (configuration not stated)	7.3	0.2	0.1	-2.55	93.0*	75.6*
O=C(CCN1C(=O)c2ccccc2C1=O)Nc1ccccc1C(=O)N1CCOCC1	3.1	1.4	1.1	0.704	-14.5	-41.6
COc1ccc(N2CCN(C(=O)c3ccc(Oc4ccc(C(F)(F)F)cn4)cc3)CC2)cc1	-0.1	0.9	0.8	-0.429	19.1	12.0
COCCn1c(N)c(S(=O)(=O)c2cccs2)c2nc3ccccc3nc21	6.3	0.7	0.6	0.326	36.7	26.8
COc1ccc(NC(=O)CCOc2ccccc2)c(OC)c1	1.9	1.3	0.3	0.496	73.3*	-29.6
N#Cc1cc2c(=O)n3ccccc3nc2n(CCCN2CCOCC2)c1=O	/	0.6	0.3	1.17	69.0*	40.9
CCOc1ccccc1NC(=O)C1=C(C)NC(=O)NC1c1cccc(OC)c1OC (configuration not stated)	2.4	0.9	0.8	0.204	20.1	11.5
COc1cc(-c2nnc(-c3ccco3)o2)ccc1OCc1ccccc1	/	/	/	-1.42	/	/
CCOC(=O)C(C(=O)OCC)N(C#N)c1nc(SC)nc(N(C)C)n1	-1.5	1	0.5	-1.42	45.7	-3.7
O=C(c1ccccc1Cl)N1CCCC(c2nc3c(nnn3Cc3ccccc3)c(=O)[nH]2)C1 (configuration not stated)	0.3	0.2	0.9	0.48	11.9	84.1*
Cc1onc(-c2ccccc2)c1C(=O)Oc1cccnc1	3.1	0.8	0.5	-0.287	51.3*	17.7
CN(CC(=O)N1CCc2ccccc2C1)S(=O)(=O)c1ccc2c(c1)c(=O)n(C)c(=O)n2C	/	0.9	1.2	/	-17.0	12.4
CC(C)Cc1nc(SCC(=O)Nc2ccc(S(N)(=O)=O)cc2)n[nH]1	3.3	0.8	0.8	-0.0798	17.6	21.2
N#Cc1c(N)sc2c1CCN(CCc1ccccc1)C2	65.2*	/	/	-0.396	/	/
CCn1cc(Br)c(C(=O)Nc2ccc(Cl)cc2Cl)n1	10.6	0.5	0.3	-0.845	74.1*	45.8
CCOc1ccc(C=O)cc1CN1CCCCC1	7.1	0.9	1	0.551	-2.7	12.6
CC1=CC(C)(C)N(S(=O)(=O)c2ccc(C)cc2)c2ccccc21	16.5	0.4	0.6	-3.92	44.0	61.6*
CCc1cc(-c2n[nH]c(C)c2Oc2ccc(C(C)C)cc2)c(O)cc1O	18.6	0.2	0.3	-0.0367	67.0*	82.7*
SMILES	HIV Rev-RRE inh	CYP2C9 activ	CYP2C19 act	Cav32 inh	CYP2C19 inhib	CYP2C9 inh
O=C(Cn1nnc(-c2ccccc2-n2cnnn2)n1)N1CCCCC1	1.6	1.5	1.2	-2.95	-17.8	-51.1
Cc1csc2ncc(C(=O)Nc3ccc4c(c3)OCCO4)c(=O)n12	/	1.2	0.9	0.0436	5.5	-15.9
Cc1c(/C=N/n2cnnc2)c2ccccc2n1C	4.0	0.8	0.2	0.154	76.6*	20.3
Oc1ccc2ccccc2c1C=Nc1ccccc1-c1nc2ccccc2[nH]1	-3.0	0.1	0.6	/	44.9	95.0*
O=C(O)c1ccc(Sc2nnc(-c3cccc(Br)c3)o2)c([N+](=O)[O-])c1	7.7	0.3	1.3	-1.36	-33.0	66.4*
COc1cccc(NS(=O)(=O)c2ccc3[nH]cc(C(=O)NCCN4CCOCC4)c(=O)c3c2)c1	2.4	0.5	0.9	/	7.3	46.4
Cc1ccc(C)c(S(=O)(=O)N2CCC(c3nc4c(nnn4Cc4ccc(F)cc4)c(=O)[nH]3)CC2)c1	2.6	0.1	0.5	-0.291	48.7	94.2*
Cn1c(SCC(=O)c2ccccc2)nc2cccnc21	2.1	0.6	0.3	0.748	72.5*	43.4
Cc1[nH]nc(N=CC2=C(O)CC(c3ccco3)CC2=O)c1-c1ccccc1 (configuration not stated)	-1.6	0.4	0.7	-0.694	28.4	60.7*
Cc1cc(C)cc(N(CC(=O)N2CCN(Cc3ccccc3)CC2)S(=O)(=O)c2c(C)noc2C)c1	2.8	1	1.1	0.149	-10.1	-4.4
CCC(=O)c1ccc(N2CCN(C(=O)c3ccc(Br)cc3)CC2)c(F)c1	2.2	0.9	0.6	0.716	38.9	13.7
O=C(c1ccc(Cl)cc1)C1CCN(C(=O)N2CCOCC2)CC1	1.7	0.9	0.8	-1.95	19.0	14.0
CCCCC1=NN2C(=N)CC(=O)N=C2S1	12.9	0.9	0.9	0.0218	8.8	11.6
COC(=O)C(NC(=O)c1ccc(C)cc1)(Nc1cccc(C)n1)C(F)(F)F (configuration not stated)	7.7	/	/	-4.62*	/	/
COCCNC(=O)NC(=O)COC(=O)c1cc([N+](=O)[O-])ccc1Sc1nc(C)cs1	4.2	0.8	1	0.493	4.1	21.3
Cc1ccc(C)c(Cn2c(=O)n(CCC(=O)NCc3ccco3)c(=O)c3sccc32)c1	7.0	0.9	1.1	0.0433	-5.0	9.4
O=C(Nc1ccccc1F)c1ccc(S(=O)(=O)NCC2CCCO2)cc1 (configuration not stated)	6.3	0.9	1	-0.00872	-1.4	9.2
CC(CCO)Nc1nc2c(c(=O)n(C)c(=O)n2C)n1Cc1cccc(Br)c1 (configuration not stated)	8.8	0.5	0.4	0.204	59.5*	49.3
COC(=O)c1cccc(S(=O)(=O)N2CCC(C)CC2)c1	0.1	1.2	0.5	-0.448	54.9*	-16.0

Assay outcomes: PubChem BioAssay, several laboratories
